Data reported in ChEMBL document CHEMBL2176911 (J Med Chem, 2012).
Activity calls are given as the source filed them. The rule behind the calls is not given here.

Assays:
[1] = target: Dual specificity tyrosine-phosphorylation-regulated kinase 1A (Homo sapiens) (UniProt Q13627); assay: Inhibition of human recombinant GST-tagged DYRK1A expressed in Escherichia coli using KKISGRLSPIMTEQ as substrate at 10 uM after 30 mins
[2] = target: T1, Dual specificity tyrosine-phosphorylation-regulated kinase 2 (Homo sapiens) (UniProt Q92630); assay: Inhibition of human recombinant GST-tagged DYRK2 expressed in Escherichia coli using KKISGRLSPIMTEQ as substrate at 1 uM after 30 mins
T1 sequence (whole entry): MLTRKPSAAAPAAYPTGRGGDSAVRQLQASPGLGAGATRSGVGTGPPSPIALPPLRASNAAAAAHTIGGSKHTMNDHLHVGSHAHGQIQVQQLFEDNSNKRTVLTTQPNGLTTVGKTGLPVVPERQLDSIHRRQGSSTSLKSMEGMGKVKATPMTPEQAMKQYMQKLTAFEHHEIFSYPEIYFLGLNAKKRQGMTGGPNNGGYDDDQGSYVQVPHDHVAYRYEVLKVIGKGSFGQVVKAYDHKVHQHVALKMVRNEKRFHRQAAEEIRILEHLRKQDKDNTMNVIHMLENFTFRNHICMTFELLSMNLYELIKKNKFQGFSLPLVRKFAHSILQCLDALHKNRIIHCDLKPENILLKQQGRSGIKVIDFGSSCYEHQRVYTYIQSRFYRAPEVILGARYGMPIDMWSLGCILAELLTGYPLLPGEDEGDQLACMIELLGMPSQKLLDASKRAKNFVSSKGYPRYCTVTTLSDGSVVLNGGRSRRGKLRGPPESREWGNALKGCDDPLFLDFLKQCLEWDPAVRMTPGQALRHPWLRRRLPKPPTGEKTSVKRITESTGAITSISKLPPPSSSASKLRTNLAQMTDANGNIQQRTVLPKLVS

[3] = target: Dual specificity protein kinase CLK3 (Homo sapiens, UniProt P49761); assay: Binding affinity to CLK3
Dual specificity protein kinase CLK3, sequence (P49761 whole entry): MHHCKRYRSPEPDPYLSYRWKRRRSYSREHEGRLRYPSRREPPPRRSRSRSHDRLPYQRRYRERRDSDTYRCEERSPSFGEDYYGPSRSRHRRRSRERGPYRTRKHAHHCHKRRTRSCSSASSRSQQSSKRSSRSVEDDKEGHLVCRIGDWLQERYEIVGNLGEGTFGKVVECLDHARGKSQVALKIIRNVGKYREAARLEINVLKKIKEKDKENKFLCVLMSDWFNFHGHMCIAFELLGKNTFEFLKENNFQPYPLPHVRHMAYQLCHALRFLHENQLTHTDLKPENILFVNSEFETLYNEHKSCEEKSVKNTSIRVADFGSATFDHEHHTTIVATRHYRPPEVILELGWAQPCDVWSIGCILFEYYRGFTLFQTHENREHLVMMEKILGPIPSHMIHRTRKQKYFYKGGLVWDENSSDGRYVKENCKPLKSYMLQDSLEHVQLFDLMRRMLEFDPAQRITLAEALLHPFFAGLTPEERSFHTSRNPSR

[4] = Inhibition of starfish CDK1/cyclin B using histone H1 as substrate and [gamma33P]ATP after 30 mins by scintillation counting; set-up: species or system Asteroidea
Method in brief: (§1)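 Panel of purified kinases (recombinant from several species plus native enzymes), each assayed radiometrically over a range of inhibitor concentrations; IC50 in μM calculated from the dose-response curves.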

[5] = Inhibition of CK2 at 10 uM after 30 mins
HT-22 [6] = assay: Downregulation of GSK3 expression in mouse HT22 cells after 4 hrs by Western blot analysis; type: functional, cell-based
[7] = target: Mitogen-activated protein kinase 1 (Rattus norvegicus, UniProt P63086); assay: Inhibition of rat recombinant ERK2 using Ets1 as substrate and [gamma33P]ATP as substrate after 30 mins by scintillation counting; method in brief: as §1
Mitogen-activated protein kinase 1, sequence (P63086 whole entry): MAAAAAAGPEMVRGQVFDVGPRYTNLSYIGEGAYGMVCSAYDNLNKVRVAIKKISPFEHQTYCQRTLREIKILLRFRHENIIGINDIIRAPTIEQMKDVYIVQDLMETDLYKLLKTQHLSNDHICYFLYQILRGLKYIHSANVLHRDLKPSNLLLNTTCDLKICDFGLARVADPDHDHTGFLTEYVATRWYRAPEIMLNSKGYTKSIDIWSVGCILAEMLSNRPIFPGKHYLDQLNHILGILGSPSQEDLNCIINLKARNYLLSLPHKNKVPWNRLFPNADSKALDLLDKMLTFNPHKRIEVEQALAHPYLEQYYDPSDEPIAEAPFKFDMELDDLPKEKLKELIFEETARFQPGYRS

HT-22 [8] = assay: Inhibition of GSK3-mediated […] phosphorylation in mouse HT22 cells at 0.01 to 10 uM after 24 hrs by Western blot analysis in presence of MG132; type: cell-based
[9] = target: Glycogen synthase kinase-3 (Sus scrofa, UniProt B2LUN4+I6LNT8); assay: Inhibition of pig GSK3alpha/beta isolated from brain using YRRAAVPPSPSLSRHSSPHQ-phosphoS-EDEEE as substrate and [gamma33P]ATP after 30 mins by scintillation counting; method in brief: as §1
Casein kinase II = Casein kinase II (Homo sapiens, UniProt P19784+P67870+P68400); assay: Inhibition of human recombinant CK2 using RRREDEESDDEE as substrate and [gamma33P]ATP after 30 mins by scintillation counting; type: protein-complex assay
Casein kinase II, sequence (P67870 whole entry): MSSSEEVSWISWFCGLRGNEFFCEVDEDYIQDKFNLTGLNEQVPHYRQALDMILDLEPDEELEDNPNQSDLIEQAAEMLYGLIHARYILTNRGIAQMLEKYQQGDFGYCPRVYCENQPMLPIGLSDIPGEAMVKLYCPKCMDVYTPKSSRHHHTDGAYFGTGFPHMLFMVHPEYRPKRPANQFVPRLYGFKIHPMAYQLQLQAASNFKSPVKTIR
Casein kinase II, sequence (P68400 whole entry): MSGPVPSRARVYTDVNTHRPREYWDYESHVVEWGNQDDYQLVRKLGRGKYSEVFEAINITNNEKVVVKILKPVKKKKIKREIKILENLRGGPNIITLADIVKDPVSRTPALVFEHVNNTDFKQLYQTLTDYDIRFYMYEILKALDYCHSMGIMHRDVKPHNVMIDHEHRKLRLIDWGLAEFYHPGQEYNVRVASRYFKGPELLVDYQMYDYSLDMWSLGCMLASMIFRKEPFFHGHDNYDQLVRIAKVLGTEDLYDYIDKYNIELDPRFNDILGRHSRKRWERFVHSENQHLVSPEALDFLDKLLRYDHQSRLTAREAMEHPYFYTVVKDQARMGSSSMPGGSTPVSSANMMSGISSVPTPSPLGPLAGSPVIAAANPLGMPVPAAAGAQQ
Casein kinase II, sequence (P19784 whole entry): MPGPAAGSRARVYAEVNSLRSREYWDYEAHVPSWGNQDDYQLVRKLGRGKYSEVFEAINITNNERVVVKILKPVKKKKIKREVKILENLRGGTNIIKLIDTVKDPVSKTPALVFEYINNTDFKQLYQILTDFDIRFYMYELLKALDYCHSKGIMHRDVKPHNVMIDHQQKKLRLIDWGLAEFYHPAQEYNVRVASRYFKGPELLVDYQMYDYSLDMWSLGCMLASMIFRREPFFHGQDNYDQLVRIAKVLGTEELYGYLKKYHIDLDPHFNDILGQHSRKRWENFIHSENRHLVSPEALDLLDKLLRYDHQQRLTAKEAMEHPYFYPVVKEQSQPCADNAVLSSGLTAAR
Method in brief: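 Purified recombinant kinase from a 26-enzyme panel, with inhibitor tested at various concentrations. IC50 in μM calculated from dose–response curves.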

[10] = target: Glycogen synthase kinase-3 beta (Homo sapiens, UniProt P49841); assay: Inhibition of human recombinant GSK3beta expressed in insect cells using YRRAAVPPSPSLSRHSSPHQ-phosphoS-EDEEE as substrate and [gamma33P]ATP after 30 mins by scintillation counting
Glycogen synthase kinase-3 beta, sequence (P49841 whole entry): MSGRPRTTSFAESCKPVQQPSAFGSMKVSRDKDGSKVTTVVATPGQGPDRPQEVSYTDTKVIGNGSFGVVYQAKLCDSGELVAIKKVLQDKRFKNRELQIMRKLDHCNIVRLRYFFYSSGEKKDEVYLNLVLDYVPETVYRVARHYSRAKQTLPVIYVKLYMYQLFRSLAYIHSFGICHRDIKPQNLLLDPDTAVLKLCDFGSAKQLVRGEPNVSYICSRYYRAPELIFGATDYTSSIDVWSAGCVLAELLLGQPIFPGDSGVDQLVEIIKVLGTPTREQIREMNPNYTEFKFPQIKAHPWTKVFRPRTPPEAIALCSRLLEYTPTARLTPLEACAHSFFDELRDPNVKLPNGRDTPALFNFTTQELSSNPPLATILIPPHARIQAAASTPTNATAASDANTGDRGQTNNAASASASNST

[11] = target: Dual specificity tyrosine-phosphorylation-regulated kinase 3 (Homo sapiens) (UniProt O43781); assay: Inhibition of human recombinant GST-tagged DYRK3 expressed in Escherichia coli using KKISGRLSPIMTEQ as substrate at 10 uM after 30 mins
Dual specificity tyrosine-phosphorylation-regulated kinase 3 (Homo sapiens), sequence (O43781 whole entry): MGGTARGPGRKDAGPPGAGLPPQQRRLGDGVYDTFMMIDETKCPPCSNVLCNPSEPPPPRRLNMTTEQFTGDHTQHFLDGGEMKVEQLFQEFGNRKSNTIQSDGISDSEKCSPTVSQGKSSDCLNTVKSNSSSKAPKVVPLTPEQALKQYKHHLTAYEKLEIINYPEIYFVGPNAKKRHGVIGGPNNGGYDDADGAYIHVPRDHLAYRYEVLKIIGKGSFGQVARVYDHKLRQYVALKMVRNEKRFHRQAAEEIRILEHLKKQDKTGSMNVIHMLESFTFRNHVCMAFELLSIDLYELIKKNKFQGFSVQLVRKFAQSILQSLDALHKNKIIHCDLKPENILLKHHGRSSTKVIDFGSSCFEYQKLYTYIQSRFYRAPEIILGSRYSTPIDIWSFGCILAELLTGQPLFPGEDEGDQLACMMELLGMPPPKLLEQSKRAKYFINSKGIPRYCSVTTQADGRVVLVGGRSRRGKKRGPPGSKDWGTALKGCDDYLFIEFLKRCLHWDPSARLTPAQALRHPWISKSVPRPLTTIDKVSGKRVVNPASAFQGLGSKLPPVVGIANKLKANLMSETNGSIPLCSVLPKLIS

[12] = target: Interleukin-1 receptor-associated kinase 1 (Homo sapiens, UniProt P51617); assay: Binding affinity to IRAK1
Interleukin-1 receptor-associated kinase 1, sequence (P51617 whole entry): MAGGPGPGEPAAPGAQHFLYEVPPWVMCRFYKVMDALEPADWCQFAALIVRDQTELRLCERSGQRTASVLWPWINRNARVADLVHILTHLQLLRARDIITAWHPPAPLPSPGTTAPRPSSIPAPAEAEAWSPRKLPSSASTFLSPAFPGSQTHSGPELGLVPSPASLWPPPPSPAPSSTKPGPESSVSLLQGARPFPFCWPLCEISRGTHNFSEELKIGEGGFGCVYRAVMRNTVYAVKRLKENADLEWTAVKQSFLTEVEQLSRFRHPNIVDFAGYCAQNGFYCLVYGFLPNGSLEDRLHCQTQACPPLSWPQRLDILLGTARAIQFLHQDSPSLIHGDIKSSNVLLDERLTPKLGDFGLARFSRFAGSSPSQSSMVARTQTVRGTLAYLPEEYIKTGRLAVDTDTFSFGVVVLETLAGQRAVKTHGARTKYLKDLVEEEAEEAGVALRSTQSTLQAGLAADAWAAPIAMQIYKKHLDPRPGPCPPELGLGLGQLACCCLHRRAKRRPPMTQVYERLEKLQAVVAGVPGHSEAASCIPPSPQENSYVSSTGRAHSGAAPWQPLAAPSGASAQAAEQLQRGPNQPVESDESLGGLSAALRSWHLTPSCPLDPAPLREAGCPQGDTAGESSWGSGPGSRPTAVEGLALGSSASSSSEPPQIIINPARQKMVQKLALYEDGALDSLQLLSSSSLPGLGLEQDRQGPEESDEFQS

HT-22 [13] = assay: Inhibition of GSK3 in mouse HT22 cells at 10 uM after 4 hrs; type: cell-based

Structure (SMILES): O=C1NC(Nc2ccccc2)=N/C1=C\c1ccc2c(c1)OCO2
- inhibition [1]: Active
- inhibition [2]: Active
- Kd [3]: 1100 nM
- IC50 [4]: > 30000 nM
- inhibition [5]: Active
- Activity (HT-22 [6]): inactive
- IC50 [7]: > 30000 nM
- inhibition (HT-22 [8]): inactive
- IC50 [9]: 410 nM
- IC50 (Casein kinase II): 320 nM
- IC50 [10]: 380 nM
- inhibition [11]: Active
- Kd [12]: 930 nM
- inhibition (HT-22 [13]): inactive
